Source: ChEMBL document CHEMBL1123024, “5,6-Diaryl-2,3-dihydroimidazo[2,1-b]thiazoles: a new class of immunoregulatory antiinflammatory agents” (1985)

Experiments:
[1] = tested on: Rattus norvegicus; experiment: Compound was tested by carrageenan -induced paw edema for percent change in paw volume of control sham operated rats; assay type: functional
Method in brief: (§1)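 Normal, adrenalectomized or sham-operated Lewis rats were dosed po in 0.5% tragacanth, hydrated. 1 h later paw volume was read, then […] of 1% carrageenan in 0.9% saline was injected into the right hindpaw plantar surface. Volume was re-read at 3 h. Percent change, treated vs control; Student's t test.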

[2] = organism: Rattus norvegicus; experiment: Inhibition of secondary nonimmune L16 inflammatory lesions was measured; activity value ranges from 0.19 - 0.79; assay type: functional
Method in brief: (§2)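 Male Wistar rats received 0.75 mg M. butyricum in paraffin oil intradermally into the left hindpaw. Compounds were given daily po in 0.5% tragacanth from the injection day for 17 days, skipping days 4, 5, 11 and 12. Leg volumes were read by mercury displacement: left leg on day 3, both legs on day 16. Eight treated rats vs 16 vehicle controls; Student's t test. ED25 is the dose giving a 25% volume decrease, from at least three doses, with 95% limits by Fieller's theorem.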

[3] = organism: Rattus norvegicus; experiment: Inhibition of primary nonimmune L3 inflammatory lesions was measured.; assay type: functional; method in brief: as §2
[4] = tested on: Rattus norvegicus; experiment: Compound was tested by carrageenan -induced paw edema for percent change in paw volume on treated vs. control adrenalectomized rats; assay type: functional; method in brief: as §1
[5] = organism: Rattus norvegicus; experiment: Inhibition of immune R16 inflammatory lesions was measured.; activity value ranges from 0.17 - 1.73; assay type: functional; method in brief: as §2
[6] = tested on: Mus musculus; experiment: Change in paw edema in oxazolone -induced arthritic mice at 5 mg/kg
[7] = tested on: Mus musculus; experiment: Change in paw edema in methotrexate-suppressed oxazolone -induced contact sensitivity in mice at 5 mg/kg; % change was not statistically significant; assay type: functional
[8] = organism: Mus musculus; experiment: Immunoregulatory activity against oxazolone induced mouse contact sensitivity was evaluated as percent change; assay type: functional
Method in brief: (§3)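 Male C57B1/6 mice were sensitized with 0.1 mL of 5% oxazolone in absolute ethanol on the clipped abdomen. At 45 h the left hind leg was challenged with 5% oxazolone. Compound was given po in 0.5% tragacanth. Edema was read plethysmographically 24 h later as left minus right leg volume. Six mice vs eight controls; Student's t test.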

[9] = tested on: Rattus norvegicus; experiment: The compound was tested for percent change in immune R16 inflammatory lesions in rat adjuvant-induced arthritis at 50 mg/kg; the %change is Not statistically significant; assay type: functional; method in brief: as §2
[10] = tested on: Rattus norvegicus; experiment: The compound was tested for percent change in nonimmune L16 inflammatory lesions in rat adjuvant-induced arthritis at 50 mg/kg; the %change is Not statistically significant; assay type: functional; method in brief: as §2
[11] = tested on: Rattus norvegicus; experiment: The compound was tested for percent change in nonimmune L3 inflammatory lesions in rat adjuvant-induced arthritis at 50 mg/kg; the %change is Not statistically significant; assay type: functional; method in brief: as §2
[12] = tested on: Rattus norvegicus; experiment: The compound was tested for percent change in nonimmune L16 inflammatory lesions in rat adjuvant-induced arthritis at 50 mg/kg; assay type: functional; method in brief: as §2
[13] = tested on: Rattus norvegicus; experiment: The compound was tested for percent change in immune R16 inflammatory lesions in rat adjuvant-induced arthritis at 50 mg/kg; assay type: functional; method in brief: as §2
[14] = tested on: Mus musculus; experiment: Immunoregulatory activity against oxazolone induced mouse contact sensitivity was evaluated as percent change at a dose of 10 mg/kg; assay type: functional; method in brief: as §3
[15] = tested on: Rattus norvegicus; experiment: The compound was tested for percent change in nonimmune L3 inflammatory lesions in rat adjuvant-induced arthritis at 50 mg/kg; assay type: functional; method in brief: as §2
[16] = tested on: Rattus norvegicus; experiment: The compound was tested for percent change in immune R16 inflammatory lesions in rat adjuvant-induced arthritis at 50 mg/kg; the % change was Not Significant; assay type: functional; method in brief: as §2
[17] = organism: Rattus norvegicus; experiment: animal or person
[18] = organism: Rattus norvegicus; experiment: animal or person; remark: listed apart in the source
[19] = organism: Rattus norvegicus; experiment: animal or person; remark: listed apart in the source
[20] = tested on: Rattus norvegicus; experiment: The compound was tested for percent change in nonimmune L3 inflammatory lesions in rat adjuvant-induced arthritis at 50 mg/kg; the % change was not statistically significant; assay type: functional; method in brief: as §2
[21] = organism: Mus musculus; experiment: Immunoregulatory activity against oxazolone induced mouse contact sensitivity was evaluated as percent change; the % change was not statistically significant; assay type: functional, organism-based; method in brief: as §3
[22] = tested on: Rattus norvegicus; experiment: The compound was tested for percent change in immune R16 inflammatory lesions in rat adjuvant-induced arthritis at 50 mg/kg; the % change was not statistically significant; assay type: functional; method in brief: as §2
[23] = tested on: Rattus norvegicus; experiment: Change in 19S hemagglutinination titers in adjuvant-induced arthritic rats at 50 mg/kg.; assay type: functional
[24] = tested on: Rattus norvegicus; experiment: Percent change in nonimmune L16 inflammatory lesions in rat adjuvant-induced arthritis at 50 mg/kg; assay type: functional; method in brief: as §2
[25] = tested on: Rattus norvegicus; experiment: Percent change in immune R16 inflammatory lesions in rat adjuvant-induced arthritis at 50 mg/kg; assay type: functional; method in brief: as §2
[26] = tested on: Rattus norvegicus; experiment: Compound was tested by carrageenan -induced paw edema for percent change in paw volume of control in adrenalectomized operated rats at 50 mg/kg.; assay type: functional; method in brief: as §1
[27] = organism: Mus musculus; experiment: Immunoregulatory activity against mouse contact sensitivity was evaluated as percent change; assay type: functional; method in brief: as §3
[28] = tested on: Rattus norvegicus; experiment: Percent change in nonimmune L3 inflammatory lesions in rat adjuvant-induced arthritis at 50 mg/kg; assay type: functional; method in brief: as §2
[29] = tested on: Mus musculus; experiment: Change in paw edema in methotrexate-suppressed oxazolone -induced contact sensitivity in mice at 50 mg/kg.; assay type: functional
[30] = organism: Rattus norvegicus; experiment: Inhibition of secondary nonimmune, L16 inflammatory lesions was measured; assay type: functional; method in brief: as §2
[31] = organism: Rattus norvegicus; experiment: Inhibition of primary nonimmune, L3 inflammatory lesions was measured; assay type: functional; method in brief: as §2
[32] = organism: Rattus norvegicus; experiment: Inhibition of immune, R16 inflammatory lesions was measured; assay type: functional; method in brief: as §2
[33] = tested on: Mus musculus; experiment: Change in paw edema in oxazolone -induced arthritic mice at 50 mg/kg.
[34] = tested on: Rattus norvegicus; experiment: Change in 7S hemagglutinination titers in adjuvant-induced arthritic rats at 50 mg/kg.; assay type: functional
[35] = tested on: Rattus norvegicus; experiment: Compound was tested by carrageenan -induced paw edema for percent change in paw volume of control sham operated rats at 50 mg/kg.; assay type: functional; method in brief: as §1

**Q.** Which Change [1] does the source give for COc1ccc(-c2nc(C(F)(F)F)[nH]c2-c2ccc(OC)cc2)cc1 [FLUMIZOLE] here?
**A.** Its Change is -48%.

**Q.** And the ED25 [2]?
**A.** The ED25 was 0.45 mg/kg.

**Q.** What about the ED25 [3] of the same compound?
**A.** The ED25 was 11 mg/kg.

**Q.** What about the Change [4] of the same compound?
**A.** The Change was -47%.

**Q.** And the ED25 [5]?
**A.** Its ED25 is 0.78 mg/kg.

**Q.** What about the Change [6] of the same compound?
**A.** The Change was -28%.

**Q.** What about the Change [7] of the same compound?
**A.** Its Change is 3%.

**Q.** Which results are given for COc1cccc(-c2nc3n(c2-c2cccc(OC)c2)CC[S+]3[O-])c1 (centres undefined)?
**A.** Change [8]: 59%; Change [9]: 7%; Change [10]: 9%; Change [11]: 4%

**Q.** What does the source list for COc1ccc(-c2nc3n(c2-c2ccc(OC)cc2)CC[S+]3[O-])cc1 (centres undefined)?
**A.** Change [12]: -29%; Change [13]: -32%; Change [14]: 76%; Change [15]: -24%

**Q.** For COc1ccc(-c2nc3n(c2-c2ccc(OC)cc2)CCS3(=O)=O)cc1, which Change [8] is on record?
**A.** Its Change is 95%.

**Q.** What about the Change [12] of the same compound?
**A.** Its Change is -12%.

**Q.** And the Change [16]?
**A.** The Change was -7%.

**Q.** And the Change [15]?
**A.** Its Change is -11%.

**Q.** How did the ED25 [17] turn out when c1ccc([C@H]2CN3CCSC3=N2)cc1 [LEVAMISOLE] was run?
**A.** Its ED25 is 44.4 mg/kg.

**Q.** And the ED25 [18]?
**A.** The ED25 was 127 mg/kg.

**Q.** And the ED25 [19]?
**A.** The ED25 was 73.4 mg/kg.

**Q.** Which results are given for COc1ccc(-c2nc3sccn3c2-c2ccc(OC)cc2)cc1?
**A.** Change [20]: -6%; Change [12]: -9%; Change [21]: Not significant; Change [22]: 0%

**Q.** Which Change [23] does the source give for COc1ccc(-c2nc3n(c2-c2ccc(OC)cc2)CCS3)cc1 here?
**A.** The Change was 1.2%.

**Q.** And the Change [24]?
**A.** Its Change is -34%.

**Q.** What about the Change [25] of the same compound?
**A.** The Change was -21%.

**Q.** What about the Change [26] of the same compound?
**A.** The Change was -58%.

**Q.** And the Change [27]?
**A.** Its Change is 211%.

**Q.** What about the Change [28] of the same compound?
**A.** Its Change is -24%.

**Q.** And the Change [29]?
**A.** The Change was 156%.

**Q.** What about the ED25 [30] of the same compound?
**A.** The ED25 was 18.7 mg/kg.

**Q.** And the ED25 [31]?
**A.** The ED25 was 32.9 mg/kg.

**Q.** And the ED25 [32]?
**A.** Its ED25 is 24.4 mg/kg.

**Q.** And the Change [33]?
**A.** Its Change is 211%.

**Q.** What about the Change [34] of the same compound?
**A.** Its Change is -3.7%.

**Q.** And the Change [35]?
**A.** Its Change is -63%.
